The source made the active and inactive calls. The calls are words filed in the database; no cut-off is given here.
Key:
[1] = target: T1, Pyruvate carboxylase, mitochondrial (Bos taurus) (UniProt Q29RK2); test: Inhibition of bovine pyruvate carboxylase
T1 sequence (whole entry): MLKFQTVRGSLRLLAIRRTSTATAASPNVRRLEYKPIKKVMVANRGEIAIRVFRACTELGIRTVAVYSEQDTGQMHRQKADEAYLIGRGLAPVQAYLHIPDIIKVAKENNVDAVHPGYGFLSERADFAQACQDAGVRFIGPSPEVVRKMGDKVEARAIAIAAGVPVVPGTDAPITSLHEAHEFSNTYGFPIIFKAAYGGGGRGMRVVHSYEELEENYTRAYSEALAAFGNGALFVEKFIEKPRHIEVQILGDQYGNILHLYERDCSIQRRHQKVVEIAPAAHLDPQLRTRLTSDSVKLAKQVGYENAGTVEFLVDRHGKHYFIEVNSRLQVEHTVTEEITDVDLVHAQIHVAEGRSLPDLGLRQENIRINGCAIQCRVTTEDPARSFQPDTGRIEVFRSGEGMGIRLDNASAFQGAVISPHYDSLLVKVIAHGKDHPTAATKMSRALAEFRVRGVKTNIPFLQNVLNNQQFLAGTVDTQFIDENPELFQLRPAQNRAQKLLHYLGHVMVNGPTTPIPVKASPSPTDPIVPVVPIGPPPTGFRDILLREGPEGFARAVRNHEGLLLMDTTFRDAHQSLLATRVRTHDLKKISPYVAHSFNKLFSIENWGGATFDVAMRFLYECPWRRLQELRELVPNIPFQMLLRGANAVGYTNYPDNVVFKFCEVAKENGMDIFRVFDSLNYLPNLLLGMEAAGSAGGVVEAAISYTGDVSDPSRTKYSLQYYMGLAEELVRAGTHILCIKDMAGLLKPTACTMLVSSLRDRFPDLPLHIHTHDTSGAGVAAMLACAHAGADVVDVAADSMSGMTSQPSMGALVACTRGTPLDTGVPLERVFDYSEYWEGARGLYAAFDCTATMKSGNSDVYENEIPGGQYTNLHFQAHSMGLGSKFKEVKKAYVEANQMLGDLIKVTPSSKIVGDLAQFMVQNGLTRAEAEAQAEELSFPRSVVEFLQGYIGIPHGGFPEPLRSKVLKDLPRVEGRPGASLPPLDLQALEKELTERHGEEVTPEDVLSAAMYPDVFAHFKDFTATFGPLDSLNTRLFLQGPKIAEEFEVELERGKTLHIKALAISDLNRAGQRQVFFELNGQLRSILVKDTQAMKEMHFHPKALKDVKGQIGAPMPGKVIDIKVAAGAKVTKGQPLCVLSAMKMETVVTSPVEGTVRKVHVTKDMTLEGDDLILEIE

[2] = target: T2, Peroxisome proliferator-activated receptor alpha (Homo sapiens) (UniProt Q07869); test: Inhibition of PPARalpha
T2 sequence (whole entry): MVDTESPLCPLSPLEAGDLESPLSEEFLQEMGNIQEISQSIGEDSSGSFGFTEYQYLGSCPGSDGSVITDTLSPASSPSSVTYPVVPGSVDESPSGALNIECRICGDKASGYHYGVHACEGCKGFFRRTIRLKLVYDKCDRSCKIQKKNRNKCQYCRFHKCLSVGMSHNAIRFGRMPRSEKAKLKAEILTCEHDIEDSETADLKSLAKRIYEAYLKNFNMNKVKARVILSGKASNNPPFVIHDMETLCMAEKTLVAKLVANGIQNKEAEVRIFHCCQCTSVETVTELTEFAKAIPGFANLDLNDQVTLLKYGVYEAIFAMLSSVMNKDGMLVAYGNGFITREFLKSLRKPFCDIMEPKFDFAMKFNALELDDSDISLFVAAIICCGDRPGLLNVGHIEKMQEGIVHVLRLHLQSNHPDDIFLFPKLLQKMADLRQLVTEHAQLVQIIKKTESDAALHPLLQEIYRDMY

[3] = target: T3, Peroxisome proliferator-activated receptor delta (Homo sapiens) (UniProt Q03181); test: Inhibition of PPARdelta
T3 sequence (whole entry): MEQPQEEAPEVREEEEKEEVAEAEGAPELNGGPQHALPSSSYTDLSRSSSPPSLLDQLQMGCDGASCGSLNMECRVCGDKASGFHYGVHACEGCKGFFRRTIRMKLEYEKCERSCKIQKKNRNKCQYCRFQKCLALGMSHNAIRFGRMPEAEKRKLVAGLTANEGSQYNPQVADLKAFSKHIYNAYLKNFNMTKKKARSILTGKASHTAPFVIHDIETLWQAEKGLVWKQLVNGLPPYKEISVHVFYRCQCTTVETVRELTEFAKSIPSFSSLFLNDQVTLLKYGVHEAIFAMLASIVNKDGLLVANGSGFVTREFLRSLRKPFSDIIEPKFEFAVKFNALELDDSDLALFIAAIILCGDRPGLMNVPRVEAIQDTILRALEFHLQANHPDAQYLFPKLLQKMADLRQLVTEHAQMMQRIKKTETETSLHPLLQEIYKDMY

Hepatocyte = test: Stimulation of fat oxidation in human hepatocytes assessed as release of 3H2O from ss-oxidation of [9,10(n)-3[3H]palmitic acid after 4 hrs; format: functional, cell-based
How it was run: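 Attached human hepatocytes washed with PBS, then incubated in DMEM with 5 μM ³H-palmitic acid (15000 Bq/ml), 0.2 mg/mL BSA, 500 μM L-carnitine, 0.1% DMSO, 25 mM glucose and inhibitor. Started with 0.5 μCi [³H]palmitate. ³H₂O release measured after 4 h by scintillation. Expressed as fold of the 0 μM control; means ± SEM (n = 4).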

[4] = Volume of distribution at steady state in Wistar rat plasma at 3 mg/kg, iv; format: ADME, organism-based; design: dose 3 mg/kg, route intravenous
How it was run: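 Wistar rats given an intravenous bolus of 3 mg/kg in 5% solutol solution. Plasma sampled at eight time points over 24 h. Drug quantified by LC-MS/MS against an internal standard. C0h is the concentration immediately after dosing; AUC0-inf, clearance, t1/2 and Vdss were also derived.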

[5] = Tmax in Wistar rat plasma at 10 mg/kg, po; format: ADME, organism-based; design: dose 10 mg/kg, route oral
How it was run: (§1)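 Female Wistar rats given a single oral dose of 10 mg/kg in 10% DMSO. Plasma and liver sampled at eight time points over 24 h, three animals killed per time point. Drug levels measured by LC-MS/MS with an internal standard. […] Values are means ± SD (n = 3).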

[6] = AUC (0 to infinity) in Wistar rat plasma at 10 mg/kg, po; format: ADME, organism-based; design: time infinity, dose 10 mg/kg, route oral; how it was run: as §1
[7] = AUC (0 to infinity) in Wistar rat liver at 10 mg/kg, po; format: ADME, organism-based; design: time infinity, dose 10 mg/kg, route oral; how it was run: as §1
[8] = Ratio of AUC (0 to infinity) in liver to plasma of Wistar rat at 10 mg/kg, po; format: ADME, organism-based; design: dose 10 mg/kg, route oral
How it was run: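 Female Wistar rats received a single oral 10 mg/kg dose in 10% DMSO. Plasma and liver were sampled at eight time points over 24 h, with three animals killed per time point. Drug levels were measured by LC-MS/MS against an internal standard. Liver/plasma ratio was calculated from AUC0-inf.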

Rattus norvegicus = test: Reduction in plasma triglycerides in obese ZDF rat at 30 mg/kg, po for 3 days measured 4 hrs post last dose; format: functional, organism-based; design: dose 30 mg/kg
How it was run: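 Female obese ZDF rats, eight weeks old, dosed orally for 3 days with 30 mg/kg in 5% ethanol/5% solutol/90% PBS (n = 8); controls got vehicle, with lean controls alongside. Four hours after the last dose, aortic blood taken under isoflurane. Triglycerides measured by GPD-PAP method; means ± SEM.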

## CC(=O)N[C@@H](C)CCc1ccc(Oc2ccc(OC(C)C)nc2)cc1
[1]
  inhibition: inactive
[2]
  inhibition: inactive
[3]
  inhibition: inactive
Hepatocyte
  Activity: Dose-dependent effect
[4]
  Vd: 2.6 L/kg
[5]
  Tmax: 2 h
[6]
  AUC(0-inf): 19 µM·h
[7]
  AUC(0-inf): 120 µM·h
[8]
  Kp: 6
Rattus norvegicus
  Activity: Active

Reference: ChEMBL document CHEMBL1629448, “Identification and synthesis of novel inhibitors of acetyl-CoA carboxylase with in vitro and in vivo efficacy on fat oxidation” (J Med Chem, 2010)
